Assay results as given in PMC6331009 (Chemosphere, 2017).
pIC50, pKi: −log10 of the molar value. Where two headings read alike, the source gives them in different places.

Legend:
Type in all cases: biochemical
UGT2B4 [1] = target: T1, UGT2B4 (Homo sapiens, UniProt P06133); test: 4-MU glucuronidation, UPLC-UV, dose response
T1 sequence (P06133 24-528): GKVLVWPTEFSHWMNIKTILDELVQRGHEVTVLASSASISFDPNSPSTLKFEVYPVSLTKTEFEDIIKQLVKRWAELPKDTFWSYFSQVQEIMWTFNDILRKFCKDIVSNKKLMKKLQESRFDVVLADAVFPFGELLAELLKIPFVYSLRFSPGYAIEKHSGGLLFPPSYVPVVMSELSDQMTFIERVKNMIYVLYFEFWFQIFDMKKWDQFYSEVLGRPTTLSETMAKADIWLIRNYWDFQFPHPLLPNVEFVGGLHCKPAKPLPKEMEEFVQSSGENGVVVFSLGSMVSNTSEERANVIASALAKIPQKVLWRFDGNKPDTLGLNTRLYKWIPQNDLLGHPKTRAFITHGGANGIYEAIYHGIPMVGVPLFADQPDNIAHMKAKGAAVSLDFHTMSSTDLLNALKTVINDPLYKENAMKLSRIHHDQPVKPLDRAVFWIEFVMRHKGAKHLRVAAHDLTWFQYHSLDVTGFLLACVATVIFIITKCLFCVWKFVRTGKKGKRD
Procedure, shortened: (§1)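 Recombinant human UGT isoform expressed in baculovirus-infected insect cells. Test compound at 0, 0.5, 1, 5, 10, 20, 40, 60, 80 and 100 µM, with no-compound controls. After 5 min preincubation at 37 °C, 5 mM UDPGA was added to start the reaction. Reactions were stopped at 30–120 min with acetonitrile containing 7-hydroxycoumarin internal standard. 4-MU glucuronide was measured by C18 UPLC with UV at 316 nm as the peak-area ratio to internal standard. Two independent experiments in duplicate.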

UGT1A6 [2] = target: T2, UGT1A6 (Homo sapiens, UniProt P19224); test: 4-MU glucuronidation, UPLC-UV, Lineweaver-Burk slope replot
T2 sequence (P19224 27-532): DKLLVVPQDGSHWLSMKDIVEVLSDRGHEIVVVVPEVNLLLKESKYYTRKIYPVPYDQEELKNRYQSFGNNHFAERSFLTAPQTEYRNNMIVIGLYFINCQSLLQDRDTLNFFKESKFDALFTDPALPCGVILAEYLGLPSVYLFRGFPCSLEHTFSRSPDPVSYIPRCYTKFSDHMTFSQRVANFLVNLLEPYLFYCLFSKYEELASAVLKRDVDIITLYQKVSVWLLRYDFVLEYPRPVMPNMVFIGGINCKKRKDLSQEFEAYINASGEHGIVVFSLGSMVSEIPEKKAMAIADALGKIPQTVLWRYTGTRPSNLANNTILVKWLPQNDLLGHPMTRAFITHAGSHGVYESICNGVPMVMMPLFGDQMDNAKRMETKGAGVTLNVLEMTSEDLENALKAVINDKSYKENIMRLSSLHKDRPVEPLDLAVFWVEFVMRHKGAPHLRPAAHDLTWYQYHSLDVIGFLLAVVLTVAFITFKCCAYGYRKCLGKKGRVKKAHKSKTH
Procedure, shortened: (§2)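 Recombinant human UGT isoform expressed in insect cells. 4-MU was varied, with or without test compound at levels giving 20%, 40%, 60% and 80% inhibition. After 5 min at 37 °C, 5 mM UDPGA was added; reactions ran 30–120 min. Glucuronide was quantified by UPLC-UV at 316 nm against a 7-hydroxycoumarin internal standard, with points as duplicate means. Inhibition type came from Lineweaver-Burk plots, and Ki from a replot of slopes against inhibitor concentration.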

UGT1A9 [3] = target: T3, UGT1A9 (Homo sapiens, UniProt O60656); test: as above
T3 sequence (O60656 26-530): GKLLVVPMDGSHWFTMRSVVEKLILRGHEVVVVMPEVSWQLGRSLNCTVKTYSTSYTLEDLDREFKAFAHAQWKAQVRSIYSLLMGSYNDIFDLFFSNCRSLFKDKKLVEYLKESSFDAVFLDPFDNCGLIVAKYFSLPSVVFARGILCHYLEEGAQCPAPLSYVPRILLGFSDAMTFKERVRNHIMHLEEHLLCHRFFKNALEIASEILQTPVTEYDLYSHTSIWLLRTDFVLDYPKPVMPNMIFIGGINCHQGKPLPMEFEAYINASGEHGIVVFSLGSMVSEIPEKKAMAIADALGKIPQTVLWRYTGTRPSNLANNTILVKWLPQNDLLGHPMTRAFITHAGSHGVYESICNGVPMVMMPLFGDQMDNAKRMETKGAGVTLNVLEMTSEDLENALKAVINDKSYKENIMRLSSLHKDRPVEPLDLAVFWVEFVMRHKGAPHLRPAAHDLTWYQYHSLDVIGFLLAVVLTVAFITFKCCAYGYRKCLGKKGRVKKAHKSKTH
Procedure, shortened: as §2

UGT1A6 [4] = target: T2, UGT1A6; test: 4-MU glucuronidation, UPLC-UV, dose response
Procedure, shortened: as §1

UGT2B4 [5] = target: T1, UGT2B4; test: 4-MU glucuronidation, UPLC-UV, Lineweaver-Burk slope replot
Procedure, shortened: as §2

UGT1A7 [6] = target: T4, UGT1A7 (Homo sapiens, UniProt Q9HAW7); test: 4-MU glucuronidation, UPLC-UV, dose response
T4 sequence (Q9HAW7 26-530): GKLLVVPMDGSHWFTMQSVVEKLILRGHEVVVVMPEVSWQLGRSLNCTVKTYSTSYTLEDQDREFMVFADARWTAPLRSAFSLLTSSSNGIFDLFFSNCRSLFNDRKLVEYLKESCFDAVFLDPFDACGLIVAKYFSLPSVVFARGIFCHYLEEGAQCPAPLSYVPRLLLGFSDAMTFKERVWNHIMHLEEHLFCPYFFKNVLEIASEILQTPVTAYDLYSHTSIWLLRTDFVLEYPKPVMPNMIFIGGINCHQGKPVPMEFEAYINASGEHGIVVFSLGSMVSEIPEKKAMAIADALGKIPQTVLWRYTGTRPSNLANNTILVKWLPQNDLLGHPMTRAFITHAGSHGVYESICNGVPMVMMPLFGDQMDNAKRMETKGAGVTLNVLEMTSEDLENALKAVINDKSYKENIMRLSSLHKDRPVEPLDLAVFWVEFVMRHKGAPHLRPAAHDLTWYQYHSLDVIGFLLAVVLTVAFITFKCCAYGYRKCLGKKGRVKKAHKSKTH
Procedure, shortened: as §1

UGT1A9 [7] = target: T3, UGT1A9; test: 4-MU glucuronidation, UPLC-UV, dose response
Procedure, shortened: as §1

UGT1A7 [8] = target: T4, UGT1A7; test: 4-MU glucuronidation, UPLC-UV, Lineweaver-Burk slope replot
Procedure, shortened: as §2

[9] = competitive, 4-MU varied, UDPGA 5 mM, MgCl2 5 mM, Tris-HCl pH 7.4, 37 °C
[10] = competitive, 4-MU 30 μM, UDPGA 5 mM, MgCl2 5 mM, Tris-HCl pH 7.4, 37 °C

SMILES	pIC50 (UGT2B4 [1])	pKi (UGT1A9 [3])	pKi (UGT2B4 [5])	pIC50 (UGT1A9 [7])	pKi (UGT1A9 [3]; [9])	pIC50 (UGT1A9 [7]; [10])	further results
CCCCOC(=O)c1ccccc1C(=O)OCc1ccccc1 [BBZP]	4.86	6.08	5.14	5.26			pKi (UGT1A6 [2]): 4.28; pIC50 (UGT1A6 [4]): 4.27; pIC50 (UGT1A7 [6]): 4.71; pKi (UGT1A7 [8]): 4.91
CC(C)COC(=O)c1ccccc1C(=O)OCC(C)C [DiBP]	5.23	5.55	5.17	5.15			
CCCCCCOC(=O)c1ccccc1C(=O)OCCCCCC [DHP]					6.24	4.60	
C=CCOC(=O)c1ccccc1C(=O)OCC=C [DAP]							pIC50 (UGT2B4 [1]; competitive, 4-MU 1000 μM, UDPGA 5 mM, MgCl2 5 mM, Tris-HCl pH 7.4, 37 °C): 4.84; pKi (UGT2B4 [5]; [9]): 5.17
O=C(OC1CCCCC1)c1ccccc1C(=O)OC1CCCCC1 [DCHP]					5.97	5.84	
COCCOC(=O)c1ccccc1C(=O)OCCOC [DMEP]					5.35	4.74	
CCCCOC(=O)c1ccccc1C(=O)OCCCC [DBP]	4.92	4.64	5.31	4.75			
CCCCCOC(=O)c1ccccc1C(=O)OCCCCC [DPP]		5.76		4.73			
CC(C)CCOC(=O)c1ccccc1C(=O)OCCC(C)C [DiPP]		5.25		4.83			
CCCCOCCOC(=O)c1ccccc1C(=O)OCCOCCCC [BBOP]		4.13		4.55			pKi (UGT1A6 [2]): 4.81; pIC50 (UGT1A6 [4]): 4.45; pIC50 (UGT1A7 [6]): 4.74; pKi (UGT1A7 [8]): 4.63
